Experimental data from different studies.
Target: Mitogen-activated protein kinase kinase kinase 9 (MAP3K9, Homo sapiens, UniProt P80192)

Structure (SMILES)	effect on	action	technique	concentration	quantity	result
O=C1Nc2ccc(Cl)cc2C1=Cc1cc(Cl)c(O)c(Cl)c1	cell-free assay			0.5 µM	remaining signal	102%
Cc1ccc(Nc2nccc(N(C)c3ccc4c(C)n(C)nc4c3)n2)cc1S(N)(=O)=O	enzyme activity	inhibitor		0.3 µM	inhibition	88%
CC(C)c1ccc(NC(=O)c2cccs2)c(-c2nc3ccccc3[nH]c2=O)c1	enzyme activity	inhibitor		1 µM	activity vs control	92%
CN(c1ccnc(CNc2nc(Nc3ccc4c(c3)CC(=O)N4)ncc2C(F)(F)F)n1)S(C)(=O)=O	cell-free assay		competition with immobilised ligand	1 µM	remaining binding	41%
O=C(Nc1cccc(Nc2ncc(Br)c(NCCc3cnc[nH]3)n2)c1)N1CCCC1	enzyme activity	inhibitor	radiometric	1 µM	remaining activity	5%
CCC(=O)N[C@H]1CC[C@@H](C(=O)N(C)c2ccc(-c3nc4ccccc4o3)cc2)C1	cell-free assay		competition with immobilised ligand	1 µM	remaining binding	100%
Cc1nn(CC(F)(F)F)cc1Nc1ncc(C2CC2)c(NCCCNC(=O)C2CCC2)n1	enzyme activity	inhibitor	radiometric	1 µM	remaining activity	78%
C#Cc1cccc(Nc2ncnc3cc(OCCOC)c(OCCOC)cc23)c1	cell-free assay			0.5 µM	remaining signal	111%
O=C(NCCCNc1nc(Nc2cccc(NC(=O)N3CCCC3)c2)ncc1C1CC1)C1CCC1	enzyme activity	inhibitor	radiometric	1 µM	remaining activity	31%
O=C(Nc1cnn(-c2csc(C(=O)NC3COC3)c2)c1)Nc1ccccc1Cl	enzyme activity	inhibitor		5 µM	remaining activity	95.1%
CNC(=O)c1cc(Oc2ccc(NC(=O)Nc3ccc(Cl)c(C(F)(F)F)c3)cc2)ccn1	enzyme activity	inhibitor		0.3 µM	inhibition	-6%
COc1cc2ncnc(Nc3ccc(Oc4ccccc4)c(C)c3C)c2cc1OC	enzyme activity	inhibitor		1 µM	inhibition	1%
COc1cc(Nc2cnc(C#N)c(O[C@H](C)CN(C)C)n2)ncc1-c1cnn(C)c1	enzyme activity	inhibitor	radiometric	1 µM	remaining activity	92%
O=C1NC(=O)c2cc(Nc3ccc(F)cc3)c(Nc3ccc(F)cc3)cc21	cell-free assay			0.5 µM	remaining signal	102%
Cc1cc(NC(=O)c2cccc3cc(-c4cccc5[nH]nc(N)c45)ccc23)ccc1F	enzyme activity	inhibitor		0.1 µM	activity vs control	96%
Cc1nn(CC(F)(F)F)cc1Nc1ncc(Br)c(NCc2ccc(S(N)(=O)=O)cc2)n1	enzyme activity	inhibitor	radiometric	1 µM	remaining activity	80%
COc1cccc(CNC(=O)c2nc3scc(COCc4ccc(C(=O)O)cc4)c3c(=O)[nH]2)c1	cell-free assay		competition with immobilised ligand	1 µM	remaining binding	100%
COc1cccc2c(NCc3ccccc3)nc(-n3c(N)nc4ccccc43)nc12	target engagement in cells	inhibitor	chemoproteomics	20 mM	inhibition	11.3%
Brc1cnc(Nc2cccc(CN3CCOCC3)c2)nc1NCCc1c[nH]cn1	enzyme activity	inhibitor	radiometric	1 µM	remaining activity	-1%
Cc1c(C(=O)O)cc(-c2ccc(C3CCNCC3)cc2)c2ccc(-c3ccc(C(F)(F)F)cc3)cc12	binding		competition with immobilised ligand	1 µM	remaining binding	92%
NS(=O)(=O)c1ccc(CNc2nc(Nc3cccc(CN4CCOCC4)c3)ncc2Br)cc1	enzyme activity	inhibitor	radiometric	1 µM	remaining activity	25%
C[C@@H]1CN(c2cc(-c3nn(C)c4ccc(OC5(C)CC5)cc34)ncn2)C[C@H](C)O1	cell-free assay		competition with immobilised ligand	1 µM	remaining binding	100%
c1ccc(CNc2nc(N3CCOc4ccccc43)nc3c2CCCC3)cc1	target engagement in cells	inhibitor	chemoproteomics	20 mM	inhibition	3.8%
Cc1c[nH]c2nccc(Oc3c(F)cc(Nc4cc(Cl)nc(N)n4)cc3F)c12	cell-free assay		competition with immobilised ligand	0.1 µM	remaining binding	89%
CC/C(=N\NC(=O)NCc1cccc(O)c1)c1ccc(O)c(C)c1O	enzyme activity	inhibitor		0.1 µM	inhibition	5.1%
CCCOc1ccc([C@@H]2[C@@H](C(=O)O)[C@H](c3ccc4c(c3)OCO4)CN2CC(=O)Nc2c(CC)cccc2CC)cc1	cell-free assay		competition with immobilised ligand	1 µM	remaining binding	93%
Cc1nn(CC(F)(F)F)cc1Nc1nccc(NCCCNC(=O)C2CCC2)n1	enzyme activity	inhibitor	radiometric	1 µM	remaining activity	85%
CO[C@H]1CC[C@H](CNc2ccc(S(=O)(=O)NC(=O)c3ccc(N4CCN(CC5=C(c6ccc(Cl)cc6)CC(C)(C)CC5)CC4)cc3Oc3cnc4[nH]ccc4c3)cc2[N+](=O)[O-])CC1	cell-free assay		competition with immobilised ligand	1 µM	remaining binding	84%
NS(=O)(=O)c1ccc(CNc2nc(Nc3cccc(NC(=O)N4CCCC4)c3)ncc2Br)cc1	enzyme activity	inhibitor	radiometric	1 µM	remaining activity	30%
